Tests used:
Rattus norvegicus [1] = assay: Maximum % decrease of blood glucose (deltaBG) was observed within 4 hour after administration orally at 10 mg/kg dose to fasted adult female rats versus a control group; format: functional; settings: route oral
Outline: (§1)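 Female Wistar rats (Chbb THOM, SPF, 200-220 g), fasted 24 h, dosed orally by gavage as suspension in 1.5% Tylose methylcellulose (10 mL/kg). Whole blood from retrobulbar plexus under light halothane, deproteinized with 0.33 M HClO4; glucose by hexokinase/G6PDH, hourly up to 4 h. % decrease vs control group (N = 7), Student's t-test, P ≤ 0.05.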

Rattus norvegicus [2] = assay: Maximum % decrease of blood glucose (deltaBG) was observed within 4 hour after administration orally at 1 mg/kg dose to fasted adult female rats versus a control group; format: functional; settings: route oral; outline: as §1

Row | SMILES | Delta BG (Rattus norvegicus [1]) | Delta BG (Rattus norvegicus [2]) | Delta BG (Rattus norvegicus [2]; 1 mg/kg)
1 | COc1ccccc1C(C)NC(=O)Cc1ccc(C(=O)O)cc1 (stereo not given) | -21% | – | –
2 | CCOc1cc(CC(=O)NC(Cc2ccccc2)c2ccccc2N2CCCCC2)ccc1C(=O)O (stereo not given) | -38% | – | –
3 | CC1CCCN(c2ccc(Cl)cc2C(=O)NCCc2ccc(C(=O)O)cc2)C1 (stereo not given) | – | -22% | –
4 | O=C(Cc1ccc(C(=O)O)cc1)NCc1ccccc1N1CCCCC1 | -38% | – | –
5 | O=C(Cc1ccc(C(=O)O)cc1)NC(c1ccccc1N1CCCCC1)C1CCCCC1 (stereo not given) | – | -27% | –
6 | CCCC(NC(=O)Cc1ccc(C(=O)O)cc1)c1cc(Cl)ccc1N1CCCCC1 (stereo not given) | – | -17% | –
7 | O=C(Cc1ccc(C(=O)O)cc1)NC(Cc1ccccc1)c1ccccc1N1CCCCC1 (stereo not given) | -27% | – | –
8 | O=C(O)c1ccc(CCNC(=O)c2cc(Cl)ccc2N2CCCCCC2)cc1 | – | -16% | –
9 | CC1CCN(c2ccccc2C(C)NC(=O)Cc2ccc(C(=O)O)cc2)CC1 (stereo not given) | -46% | -27% | –
10 | CCCC(/N=C(\S)Cc1ccc(C(=O)O)cc1)c1ccccc1N1CCCCC1 (stereo not given) | -35% | – | –
11 | CC1CCCN(c2ccccc2C(C)NC(=O)Cc2ccc(C(=O)O)cc2)C1 (stereo not given) | -42% | -27% | –
12 | CCCC(NC(=O)Cc1ccc(C(=O)O)cc1)c1ccccc1-c1ccccc1 (stereo not given) | -21% | – | –
13 | CCC[C@@H](NC(=O)Cc1ccc(C(=O)O)cc1)c1ccccc1N1CCCCC1 | – | -19% | –
14 | CCCC(CC(=O)Cc1ccc(C(=O)O)cc1)c1ccccc1N1CCCCC1 (stereo not given) | -11% | – | –
15 | CCOc1cc(CCNC(=O)c2cc(Cl)ccc2N2CCCCCCCC2)ccc1C(=O)O | – | -16% | –
16 | CC(C)(NC(=O)Cc1ccc(C(=O)O)cc1)c1ccccc1N1CCCCC1 | -34% | – | –
17 | CCCCCC(NC(=O)Cc1ccc(C(=O)O)cc1)c1ccccc1N1CCCCC1 (stereo not given) | – | -29% | –
18 | CCOc1cc(CCNC(=O)c2cc(Cl)ccc2OC)ccc1C(=O)O | -35% | -8% | –
19 | CC1CCCN(c2ccc(Cl)cc2C(C)NC(=O)Cc2ccc(C(=O)O)cc2)C1 (stereo not given) | -34% | – | –
20 | CCCC(NC(=O)Cc1ccc(C(=O)O)cc1)c1ccccc1C1CCCCC1 (stereo not given) | -31% | -9% | –

Row | SMILES | Delta BG (Rattus norvegicus [1]) | Delta BG (Rattus norvegicus [2]) | Delta BG (Rattus norvegicus [2]; 1 mg/kg)
21 | CCCC(c1ccccc1N1CCCCC1)N(C)C(=O)Cc1ccc(C(=O)O)cc1 (stereo not given) | -12% | – | –
22 | CCCCCCC(NC(=O)Cc1ccc(C(=O)O)c(OCC)c1)c1ccccc1N1CCCCC1 (stereo not given) | – | -21% | –
23 | O=C(Cc1ccc(C(=O)O)cc1)NC(CCc1ccccc1)c1ccccc1N1CCCCC1 (stereo not given) | -38% | – | –
24 | COc1ccc(Cl)cc1C(C)NC(=O)Cc1ccc(C(=O)O)cc1 (stereo not given) | -14% | – | –
25 | O=C(Cc1ccc(C(=O)O)cc1)NCc1cc(Cl)ccc1N1CCCCC1 | -37% | – | –
26 | CC1CCCCN1c1ccc(Cl)cc1C(=O)NCCc1ccc(C(=O)O)cc1 (stereo not given) | – | -16% | –
27 | CC(NC(=O)Cc1ccc(C(=O)O)cc1)c1ccccc1N1CCCCC1C (stereo not given) | -43% | -13% | –
28 | CCCC(NC(=O)Cc1ccc(C(=O)O)cc1)c1ccccc1 (stereo not given) | -18% | – | –
29 | CC(NC(=O)Cc1ccc(C(=O)O)cc1)c1cc(Cl)ccc1N(C)C (stereo not given) | -20% | – | –
30 | O=C(O)c1ccc(CCNC(=O)c2cc(Cl)ccc2N2CCCCCCC2)cc1 | – | -29% | –
31 | O=C(O)c1ccc(CCNC(=O)c2cc(Cl)ccc2N2CCCCCCCCC2)cc1 | – | -29% | –
32 | COc1cc(CCNC(=O)c2cc(Cl)ccc2N2CCCCCCCC2)ccc1C(=O)O | – | -15% | –
33 | CC1CC(C)CN(c2ccc(Cl)cc2C(=O)NCCc2ccc(C(=O)O)cc2)C1 (stereo in doubt; 5i) | – | – | -11%
34 | CC(NC(=O)Cc1ccc(C(=O)O)cc1)c1cc(Cl)ccc1N1CCCC1 (stereo not given) | -26% | – | –
35 | CC(NC(=O)Cc1ccc(C(=O)O)cc1)c1ccccc1N(C)C (stereo not given) | -20% | – | –
36 | O=C(O)c1ccc(CCNC(=O)c2ccccc2N2CCCCCCCC2)cc1 | – | -9% | –
37 | CC(NC(=O)Cc1ccc(C(=O)O)cc1)c1cc(Cl)ccc1N1CCCCC1C (stereo not given) | -14% | – | –
38 | CCCC(NC(=O)Cc1ccc(C(=O)O)cc1)c1ccccc1OC (stereo not given) | -44% | -21% | –
39 | CC1CC(C)CN(c2ccc(Cl)cc2C(C)NC(=O)Cc2ccc(C(=O)O)cc2)C1 (stereo not given) | -20% | – | –
